According to publication PMC5598375 (Toxicology Reports, 2014):
“Also recorded” adds a separate entry of the source.

How the values were obtained:
[1] = test system: 48 h-old mwh+/+flr^3 larvae; assay: Toxicity test; format: in vivo, Drosophila melanogaster; settings: for % of non-viable larvae / No. of viable larvae ± SEM: 500 larvae
[2] = test system: Drosophila strain; settings: chronic treatment, cited from earlier work
[3] = test system: somatic cells of Drosophila; settings: PP-IX 69 mM, 24 h after administration, with 0.5 mM N-nitroso-N-ethylurea (ENU); cited from earlier work
[4] = test system: 48 h-larvae mwh+/+flr^3; assay: Wing spot test; format: in vivo, Drosophila melanogaster; settings: CrO3 0.025–2.5 mM
[5] = test system: 48 h-larvae mwh +/+ flr^3; assay: Wing spot test; format: in vivo, Drosophila melanogaster; settings: for Total spots, statistical diagnosis / Small single spots (1-2 cells), statistical diagnosis: m = 2; for Total spots, statistical diagnosis / Large single spots (>cells), statistical diagnosis / Small single spots (1-2 cells), statistical diagnosis: vs negative control; for Large single spots (>cells), statistical diagnosis: m = 5
Outline: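 Crosses: mwh/mwh females × flr3/TM3,Bds males mated 2 h, eggs laid over 2 h. 48 h larvae were collected on 20% sucrose, washed in 24 ± 1 °C water, held 24 h in the dark on filter paper with PP-IX (0–69 mM in 5% sucrose), then fed CrO3 (0.025–2.5 mM) in instant medium, in triplicate. Non-Ser wings were scored at 40× for small (1–2 cells), large and twin spots. Frei–Würgler one-sided test, α=β=0.05, m multiplication factor.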

[6] = test system: 48 h-old mwh +/+ flr^3 larvae; assay: Wing spot test, PP-IX pretreatment then 20 Gy gamma rays; format: in vivo, Drosophila melanogaster; settings: for Large single spots (>cells) per wing / Large single spots (>cells), number of spots / Small single spots (1-2 cells) per wing / Small single spots (1-2 cells), number of spots / Total spots per wing / Total spots, number of spots / Twin spots per wing / Twin spots, number of spots: 80 wings; for Small single spots (1-2 cells), statistical diagnosis / Total spots, statistical diagnosis: m = 2
Outline: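 48 h-old mwh/flr3 larvae were pretreated 24 h in the dark on filter paper with PP-IX (0, 0.69, 6.9, 69 mM in 5% sucrose). Each group was then split: one half received 20 Gy from a Co-60 source (dose rate up to 1259.44 Gy/h), the other stayed unirradiated. Larvae were reared on hydrated instant medium to eclosion. Wing spots were scored by SMART and analysed by Frei–Würgler statistics, m multiplication factor.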

[7] = test system: rats of the CF1 strain; settings: cited from earlier work
[8] = PP-IX 0.69 mM 24 h pretreatment alone, 120 wings
[9] = PP-IX 6.9 mM 24 h pretreatment alone, 120 wings
[10] = PP-IX 69 mM 24 h pretreatment alone, 160 wings
[11] = PP-IX 0.69 mM 24 h pretreatment + 20 Gy gamma rays
[12] = PP-IX 0.69 mM + 20 Gy gamma rays
[13] = PP-IX 6.9 mM 24 h pretreatment + 20 Gy gamma rays
[14] = PP-IX 6.9 mM + 20 Gy gamma rays
[15] = PP-IX 69 mM 24 h pretreatment + 20 Gy gamma rays
[16] = PP-IX 69 mM + 20 Gy gamma rays, m = 5

SMILES: C=CC1=C(C)c2cc3[nH]c(cc4nc(cc5[nH]c(cc1n2)c(C)c5CCC(=O)O)C(CCC(=O)O)=C4C)c(C)c3C=C [PP-IX, Protoporphyrin-IX]
- % of non-viable larvae ([1]; PP-IX 0.69 mM): 21%
- No. of viable larvae ± SEM ([1]; PP-IX 0.69 mM): 394 ± 1.7
- % of non-viable larvae ([1]; PP-IX 6.9 mM): 11%
- No. of viable larvae ± SEM ([1]; PP-IX 6.9 mM): 447 ± 0.6
- Reduction of toxicity compared to control ([1]; PP-IX 6.9 mM, not significantly): 5%
- % of non-viable larvae ([1]; PP-IX 69 mM): 26%
- No. of viable larvae ± SEM ([1]; PP-IX 69 mM): 368 ± 0.5
- Toxicity compared to the control ([1]; PP-IX 0.69, 6.9, 69 mM (three concentrations tested)): nontoxic; also recorded: not toxic
- Half life, Sod deficient strain ([2]; Sod deficient strain): half life was reduced
- Lifespan, wild strain ([2]; wild Drosophila strain): prolong the lifespan
- Mutagenicity in combination with ENU [3]: mutagenic
- Effect on genetic damage induced by CrO3 ([4]; PP-IX 0.69 mM): significant decrease of damage in four of the five concentrations of CrO3 tested; also recorded: significantly reduced the genetic damage induced by all CrO3 concentrations tested
- Effect on genetic damage induced by CrO3 ([4]; PP-IX 6.9 mM): significantly decreased the frequency of damage induced by 2 and 2.5 mM of the mutagen
- Effect on genetic damage induced by CrO3 ([4]; PP-IX 69 mM): only reduced the damage induced by 2.5 mM
- Large single spots (>cells) per wing [5, 8]: 0.05 spots per wing
- Large single spots (>cells), number of spots [5, 8]: 6
- Small single spots (1-2 cells) per wing [5, 8]: 0.33 spots per wing
- Small single spots (1-2 cells), number of spots [5, 8]: 40
- Total spots per wing [5, 8]: 0.41 spots per wing
- Total spots, number of spots [5, 8]: 49
- Twin spots per wing [5, 8]: 0.03 spots per wing
- Twin spots, number of spots [5, 8]: 3
- Total spots, statistical diagnosis ([5]; PP-IX 0.69 mM alone): −
- Large single spots (>cells), statistical diagnosis ([5]; PP-IX 0.69 mM alone): −
- Large single spots (>cells) per wing [5, 9]: 0.05 spots per wing
- Large single spots (>cells), number of spots [5, 9]: 6
- Small single spots (1-2 cells) per wing [5, 9]: 0.23 spots per wing
- Small single spots (1-2 cells), number of spots [5, 9]: 28
- Total spots per wing [5, 9]: 0.28 spots per wing
- Total spots, number of spots [5, 9]: 34
- Twin spots per wing [5, 9]: 0 spots per wing
- Twin spots, number of spots [5, 9]: (0)
- Small single spots (1-2 cells), statistical diagnosis ([5]; PP-IX 6.9 mM alone): −
- Total spots, statistical diagnosis ([5]; PP-IX 6.9 mM alone): −
- Large single spots (>cells), statistical diagnosis ([5]; PP-IX 6.9 mM alone): −
- Large single spots (>cells) per wing [5, 10]: 0.14 spots per wing
- Large single spots (>cells), number of spots [5, 10]: 23
- Small single spots (1-2 cells) per wing [5, 10]: 0.51 spots per wing
- Small single spots (1-2 cells), number of spots [5, 10]: 81
- Total spots per wing [5, 10]: 0.66 spots per wing
- Total spots, number of spots [5, 10]: 106
- Twin spots per wing [5, 10]: 0.01 spots per wing
- Twin spots, number of spots [5, 10]: 2
- Effect of PP-IX alone on basal mutation frequency ([5]; PP-IX 69 mM alone): doubled the basal mutation frequency
- Small single spots (1-2 cells), statistical diagnosis ([5]; PP-IX 69 mM alone): +
- Total spots, statistical diagnosis ([5]; PP-IX 69 mM alone): +
- Large single spots (>cells), statistical diagnosis ([5]; PP-IX 69 mM alone): −
- Mutagenicity of PP-IX alone ([5]; PP-IX 69 mM, damage comparable with 0.25 mM of CrO3): mutagenic
- Induction of genetic damage by PP-IX alone ([5]; PP-IX 0.69 and 6.9 mM): did not induce genetic damage
- Large single spots (>cells) per wing [6, 11]: 1.16 spots per wing
- Large single spots (>cells), number of spots [6, 11]: 93
- Small single spots (1-2 cells) per wing [6, 11]: 0.82 spots per wing
- Small single spots (1-2 cells), number of spots [6, 11]: 66
- Total spots per wing [6, 11]: 2.07 spots per wing
- Total spots, number of spots [6, 11]: 166
- Twin spots per wing [6, 11]: 0.08 spots per wing
- Twin spots, number of spots [6, 11]: 7
- Small single spots (1-2 cells), statistical diagnosis [6, 12]: −
- Total spots, statistical diagnosis [6, 12]: −
- Twin spots, statistical diagnosis ([6]; PP-IX 0.69 mM + 20 Gy gamma rays, m = 5): −
- Large single spots (>cells) per wing [6, 13]: 1.84 spots per wing
- Large single spots (>cells), number of spots [6, 13]: 147
- Small single spots (1-2 cells) per wing [6, 13]: 0.69 spots per wing
- Small single spots (1-2 cells), number of spots [6, 13]: 55
- Total spots per wing [6, 13]: 2.67 spots per wing
- Total spots, number of spots [6, 13]: 214
- Twin spots per wing [6, 13]: 0.15 spots per wing
- Twin spots, number of spots [6, 13]: 12
- Small single spots (1-2 cells), statistical diagnosis [6, 14]: −
- Total spots, statistical diagnosis [6, 14]: −
- Twin spots, statistical diagnosis ([6]; PP-IX 6.9 mM + 20 Gy gamma rays, m = 5): −
- Large single spots (>cells) per wing [6, 15]: 1.52 spots per wing
- Large single spots (>cells), number of spots [6, 15]: 122
- Small single spots (1-2 cells) per wing [6, 15]: 1.16 spots per wing
- Small single spots (1-2 cells), number of spots [6, 15]: 93
- Total spots per wing [6, 15]: 2.76 spots per wing
- Total spots, number of spots [6, 15]: 221
- Twin spots per wing [6, 15]: 0.07 spots per wing
- Twin spots, number of spots [6, 15]: 6
- Small single spots (1-2 cells), statistical diagnosis ([6]; PP-IX 69 mM + 20 Gy gamma rays): −
- Total spots, statistical diagnosis ([6]; PP-IX 69 mM + 20 Gy gamma rays): −
- Large single spots (>cells), statistical diagnosis [6, 16]: −
- Twin spots, statistical diagnosis [6, 16]: −
- Effect on damage induced by gamma rays ([6]; PP-IX all tested concentrations, 20 Gy): no effect; also recorded: Absence of an inhibitor effect
- Increase of catalase (CAT) activity ([7]; after 2 h of administration): 30%
- Lipid peroxidation [7]: induced lipid peroxidation
- Superoxide dismutase (SOD) enzyme [7]: increased 24 h after administration
